# Laboratory results from ChEMBL document CHEMBL1149224, “Direct superoxide anion scavenging by a highly water-dispersible carotenoid phospholipid evaluated by electron paramagnetic resonance (EPR) spectroscopy” (2004).
# How the values were obtained:
# Assay type in all cases: functional
# [1] = species: Homo sapiens; assay: Mean percent inhibition of aqueous superoxide anion production in isolated human neutrophil assay at 3 mM using ethanol as solvent
# Procedure, shortened: (§1)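 Human PMNs from one donor's venous blood were isolated on a Percoll gradient (1.080 g/mL, 400g, 20 min, 20 C), erythrocytes removed by hypotonic lysis, and cells washed in PAG buffer (PIPES pH 7.4, 0.003% HSA, 0.1% glucose). Carotenoid phospholipid isomer mix was taken from a 41.2% EtOH stock (0.4% EtOH final). Cells were preincubated 5 min, then PMA-stimulated. The DEPMPO-OOH adduct (10 mM DEPMPO) was read by X-band EPR, and % inhibition set against the no-compound control.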
# [2] = species: Homo sapiens; assay: Mean percent inhibition of aqueous superoxide anion production in isolated human neutrophil assay at 0.5 mM using ethanol as solvent; procedure, shortened: as §1
# [3] = species: Homo sapiens; assay: Mean percent inhibition of aqueous superoxide anion production in isolated human neutrophil assay at 0.1 mM using ethanol as solvent; procedure, shortened: as §1
# [4] = species: Homo sapiens; assay: Mean percent inhibition of aqueous superoxide anion production in isolated human neutrophil assay at 10 mM using water as solvent
# Procedure, shortened: (§2)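 The carotenoid phospholipid isomer mix was dispersed in deionized water without heat, detergent or additives. Isolated human PMNs (Percoll gradient, hypotonic erythrocyte lysis, washed in PIPES-HSA-glucose buffer, pH 7.4) were preincubated 5 min with the suspension, then PMA-stimulated. Superoxide was spin-trapped with 10 mM DEPMPO and the DEPMPO-OOH signal measured by X-band EPR. Inhibition is expressed relative to the no-compound control signal.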
# [5] = species: Homo sapiens; assay: Mean percent inhibition of aqueous superoxide anion production in isolated human neutrophil assay at 0.3 mM using ethanol as solvent; procedure, shortened: as §1
# [6] = species: Homo sapiens; assay: Mean percent inhibition of aqueous superoxide anion production in isolated human neutrophil assay at 1 mM using ethanol as solvent; procedure, shortened: as §1
# [7] = species: Homo sapiens; assay: Mean percent inhibition of aqueous superoxide anion production in isolated human neutrophil assay at 0.5 mM using water as solvent; procedure, shortened: as §2
# [8] = species: Homo sapiens; assay: Mean percent inhibition of aqueous superoxide anion production in isolated human neutrophil assay at 3 mM using water as solvent; procedure, shortened: as §2
# [9] = species: Homo sapiens; assay: Mean percent inhibition of aqueous superoxide anion production in isolated human neutrophil assay at 1 mM using water as solvent; procedure, shortened: as §2
Structure (SMILES),Mean inhibition [1] [%],Mean inhibition [2] [%],Mean inhibition [3] [%],Mean inhibition [4] [%],Mean inhibition [5] [%],Mean inhibition [6] [%],Mean inhibition [7] [%],Mean inhibition [8] [%],Mean inhibition [9] [%]
CC1=C(/C=C/C(C)=C/C=C/C(C)=C/C=C/C=C(C)/C=C/C=C(\C)C(=O)OC(CO)COP(=O)([O-])OCC[N+](C)(C)C)C(C)(C)CCC1.CC1=C(/C=C/C(C)=C/C=C/C(C)=C/C=C/C=C(C)/C=C/C=C(\C)C(=O)OCC(CO)OP(=O)([O-])OCC[N+](C)(C)C)C(C)(C)CCC1.CC1=C(/C=C/C(C)=C/C=C/C(C)=C/C=C/C=C(C)/C=C/C=C(\C)C(=O)OCC(O)COP(=O)([O-])OCC[N+](C)(C)C)C(C)(C)CCC1 (stereo not given),98.7,61.7,13.3,94.3,31.3,79.3,18.2,51.8,24.6
CC1=C(/C=C/C(C)=C/C=C/C(C)=C/C=C/C=C(C)/C=C/C=C(C)/C=C/C2=C(C)C(=O)C(OC(=O)CCC(=O)[O-])CC2(C)C)C(C)(C)CC(OC(=O)CCC(=O)[O-])C1=O.[Na+].[Na+] (stereo not given) [DISODIUM SALT DISUCCINATE DIESTER OF ASTAXANTHIN],,,38,,,,,,
